Reference: ChEMBL document CHEMBL3739311 (ACS Med Chem Lett, 2015)
Values after ≈ are worked out from the molar mass of the structure shown.

Tests used:
[1] = tested on: Human immunodeficiency virus 1; assay: Antiviral activity against HIV-1 X4 expressing wild-type reverse transcriptase infected in human CD4+ T cells for 3 days by FACS analysis; assay type: functional, organism-based; conditions: Human immunodeficiency virus 1, X4, T-cell, 72 h
Procedure, shortened: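 Single-round infectivity assay using HIV strains carrying wild-type RT (WT X4); EC50 determined.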

[2] = tested on: Human immunodeficiency virus 1; assay: Antiviral activity against HIV-1 X4 expressing reverse transcriptase K101P mutant infected in human CD4+ T cells for 3 days by FACS analysis; assay type: functional, organism-based; conditions: Human immunodeficiency virus 1, T-cell, 72 h
Procedure, shortened: (§1)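 Single-round infectivity assay against HIV strains whose RT carries the K101P, K103N or Y181C mutation, alongside a WT X4 strain; EC50 determined.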

[3] = tested on: Human immunodeficiency virus 1; assay: Antiviral activity against HIV-1 X4 expressing reverse transcriptase K103N mutant infected in human CD4+ T cells for 3 days by FACS analysis; assay type: functional, organism-based; conditions: Human immunodeficiency virus 1, T-cell, 72 h; procedure, shortened: as §1
[4] = tested on: Human immunodeficiency virus 1; assay: Antiviral activity against HIV-1 X4 expressing reverse transcriptase Y181C mutant infected in human CD4+ T cells for 3 days by FACS analysis; assay type: functional, organism-based; conditions: Human immunodeficiency virus 1, T-cell, 72 h; procedure, shortened: as §1
[5] = Aqueous solubility of compound; assay type: physicochemical
[6] = biological target: Human immunodeficiency virus type 1 reverse transcriptase (Human immunodeficiency virus 1, UniProt Q72547, K101P); assay: Inhibition of HIV-1 reverse transcriptase K101P mutant by fluorescence assay
Procedure, shortened: (§2)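 PicoGreen fluorescence read-out of reverse transcription, run with both RT(WT) and RT(K101P) enzymes; IC50 determined for each enzyme. The fold-change is IC50 for RT(K101P) over IC50 for RT(WT).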

[7] = Cytotoxicity against human CD4-positive T cells; assay type: cell-based, T-cell
[8] = biological target: Human immunodeficiency virus type 1 reverse transcriptase (Human immunodeficiency virus 1, UniProt Q72547); assay: Inhibition of wild-type HIV-1 reverse transcriptase by fluorescence assay
Procedure, shortened: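 Reverse transcription inhibition by wild-type RT enzyme, read by PicoGreen fluorescence; IC50 in nM.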

[9] = tested on: Human immunodeficiency virus 1; assay: Selectivity index, ratio of IC50 for HIV-1 reverse transcriptase K101P mutant to IC50 for wild-type HIV-1 reverse transcriptase; procedure, shortened: as §2
[10] = tested on: Human immunodeficiency virus 1; assay: Antiviral activity against HIV-1 NL4-3 expressing reverse transcriptase E138K mutant infected in MT-2 cells by MTT assay; assay type: functional, organism-based; conditions: Human immunodeficiency virus 1, NL4-3, MT2
[11] = tested on: Human immunodeficiency virus 1; assay: Antiviral activity against HIV-1 NL4-3 expressing reverse transcriptase E138K/M184V mutant infected in MT-2 cells by MTT assay; assay type: functional, organism-based; conditions: Human immunodeficiency virus 1, NL4-3, MT2

Compound | EC50 [1] [nM] | EC50 [2] [nM] | EC50 [3] [nM] | EC50 [4] [nM] | solubility [5] [µg/mL] | IC50 [6] [nM] | CC50 [7] [nM] | IC50 [8] [nM] | Ratio IC50 [9] | EC50 [10] [nM] | EC50 [11] [nM]
Cc1cc(/C=C/C#N)cc(C)c1Nc1ccnc(Nc2ccc(C#N)cc2)n1 [RILPIVIRINE] | 13 | 1140 | 13 | 51 | < 0.1 | 1000 | – | – | – | – | –
N#C/C=C/c1cc(Cl)cc(Oc2ccccc2OCCn2ccc(=O)[nH]c2=O)c1 | 5 | 8 | 50 | 23 | – | 2.1 | 18000 | 3.3 | 0.6 | 2.8 | 2.2
O=C1Nc2ccc(Cl)cc2[C@@](C#CC2CC2)(C(F)(F)F)O1 [EFAVIRENZ] | – | 870 | 836 | 41 | – | – | – | – | – | – | –
N#C/C=C/c1cc(F)cc(Oc2ccc(F)cc2OCCn2ccc(=O)[nH]c2=O)c1 | 2 | 2 | 89 | 8 | 10.8 (≈ 26.3 µM) | 2.2 | 45000 | 2.7 | 0.8 | – | –
N#Cc1cc2c(Oc3ccccc3OCCn3ccc(=O)[nH]c3=O)cccn2c1 | 1 | 1 | 3 | 2 | – | 1.9 | > 100000 | 1.06 | 1.8 | 0.9 | 0.75
